This note sets out measurements from ChEMBL document CHEMBL1124145, “Dinucleotide analogues as inhibitors of thymidine kinase, thymidylate kinase, and ribonucleotide reductase” (J Med Chem, 1988).

Molecules are shown by their SMILES.

Usually IC50 stands for the midpoint of a concentration-inhibition curve.

Holding throughout (type): cell-based
Experiment [1] in a line: Concentration required to reduce Ribonucleotide reductase rate by 50% in L1210 cells. The method, boiled down: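 Enzyme: crude L1210 extract brought to pH 5.2 with 1 M acetic acid; the precipitate was dissolved in 50 mM Tris-HCl pH 8.0. CDP reductase activity was measured by a published method. Data were fitted by nonlinear least-squares regression to response = a + b ln[inhibitor] with weighted error, and the IC50 was taken from the fit.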

A further experiment has as its target T1, Thymidylate kinase (Homo sapiens, UniProt P23919).
T1 sequence (P23919 whole entry): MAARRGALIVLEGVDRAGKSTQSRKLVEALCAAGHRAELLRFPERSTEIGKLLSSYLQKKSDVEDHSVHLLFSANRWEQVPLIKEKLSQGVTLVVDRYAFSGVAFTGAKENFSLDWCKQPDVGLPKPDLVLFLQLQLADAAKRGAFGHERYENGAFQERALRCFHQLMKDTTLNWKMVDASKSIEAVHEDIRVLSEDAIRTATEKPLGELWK
The experiment can be described thus: Concentration required to reduce Thymidylate kinase rate by 50% in human blast cells. In outline:
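Enzyme: dialyzed extract of blast cells from an acute myeloid leukemia patient. Data were fitted by nonlinear least-squares regression to response = a + b ln[inhibitor], error weighting 1/(γ+γ)^2, and the IC50 was derived from the fit.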

Experiment [2] in a line: Concentration required to reduce thymidine kinase rate by 50% in L1210 cells. In outline: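 Cytoplasmic isoenzyme affinity-purified from L1210 cells. Reaction: 1 mM ATP, 1 mM MgCl2, 10 μM [3H]thymidine (150 μCi/μmol), 5% sucrose, 40 mM Tris pH 7.8. Inhibitor ranged 0-500 μM. Inhibitor concentrations were verified by UV absorbance at 260 nm.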

On to `Cc1cn([C@H]2C[C@H](O)[C@@H](COP(=O)(O)OP(=O)(O)OP(=O)(O)OP(=O)(O)OP(=O)(O)OC[C@H]3O[C@@H](n4cnc5c(N)ncnc54)[C@H](O)[C@@H]3O)O2)c(=O)[nH]c1=O`, for which the results for the IC50 (in experiment [1]; against Thymidylate kinase; in experiment [2]) were 14 µM, 8 µM and 2.5 µM, respectively.

`Cc1cn([C@H]2C[C@H](O)[C@@H](CO[P@@](=O)(O)O[P@@](=O)(O)O[P@@](=O)(O)O[P@@](=O)(O)OC[C@H]3O[C@@H](n4cnc5c(N)ncnc54)[C@H](O)[C@@H]3O)O2)c(=O)[nH]c1=O`: the IC50 in experiment [1] amounted to 77 µM; against Thymidylate kinase, 290 µM; in experiment [2] it was 15 µM.

Regarding `Cc1cn(C2C[C@H](O)[C@@H](COP(=O)(O)OP(=O)(O)OP(=O)(O)OP(=O)(O)OP(=O)(O)OP(=O)(O)OC[C@H]3OC(n4cnc5c(N)ncnc54)[C@H](O)[C@@H]3O)O2)c(=O)[nH]c1=O` (some centres undefined), the IC50 is 20 µM in experiment [1] and 6 µM against Thymidylate kinase.

In the case of `Cc1cn(C2C[C@H](O)[C@@H](COP(=O)(O)CP(=O)(O)OP(=O)(O)OC[C@H]3OC(n4cnc5c(N)ncnc54)[C@H](O)[C@@H]3O)O2)c(=O)[nH]c1=O` (some centres undefined), the IC50 is 460 µM in experiment [1], 730 µM at Thymidylate kinase and above 500 µM in experiment [2].

`Nc1ncnc2c1ncn2C1O[C@H](COP(=O)(O)OP(=O)(O)OP(=O)(O)OP(=O)(O)OP(=O)(O)OC[C@H]2OC(n3cnc4c(N)ncnc43)[C@H](O)[C@@H]2O)[C@@H](O)[C@H]1O` (some centres undefined) yielded an IC50 against Thymidylate kinase above 1000 µM.

Turning to `Cc1cn(C2C[C@H](O)[C@@H](COP(=O)(O)OP(=O)(O)OP(=O)(O)OC[C@H]3OC(n4cnc5c(N)ncnc54)[C@H](O)[C@@H]3O)O2)c(=O)[nH]c1=O` (some centres undefined), the values for the IC50 (in experiment [1]; at Thymidylate kinase; in experiment [2]) were above 500 µM, 1230 µM and above 500 µM, respectively.

`Cc1cn(C2C[C@H](O)[C@@H](COP(=O)(O)CP(=O)(O)OP(=O)(O)OP(=O)(O)OP(=O)(O)OC[C@H]3OC(n4cnc5c(N)ncnc54)[C@H](O)[C@@H]3O)O2)c(=O)[nH]c1=O` (some centres undefined): the concentration for half-maximal inhibition (IC50) was determined as 130 µM in experiment [1], 6 µM on Thymidylate kinase and 9.2 µM in experiment [2].

Regarding `Cc1cn(C2C[C@H](O)[C@@H](COP(=O)(O)CP(=O)(O)OP(=O)(O)OP(=O)(O)OP(=O)(O)OP(=O)(O)OC[C@H]3OC(n4cnc5c(N)ncnc54)[C@H](O)[C@@H]3O)O2)c(=O)[nH]c1=O` (some centres undefined), the figures for the IC50 (in experiment [1]; against Thymidylate kinase; in experiment [2]) were 230 µM, 4 µM and 19.7 µM, respectively.

In the case of `Cc1cn(C2C[C@H](O)[C@@H](COP(=O)(O)CP(=O)(O)OP(=O)(O)OP(=O)(O)OC[C@H]3OC(n4cnc5c(N)ncnc54)[C@H](O)[C@@H]3O)O2)c(=O)[nH]c1=O` (some centres undefined), the values for the IC50 (in experiment [1]; at Thymidylate kinase; in experiment [2]) were 300 µM, 340 µM and 17 µM, respectively.
